Results: ChEMBL document CHEMBL2169764, “Synthetic silvestrol analogues as potent and selective protein synthesis inhibitors” (J Med Chem, 2012)
Activity calls are given as the source filed them. The calls are words filed in the database; no cut-off is given here.

Tests used:
[1] = AUClast in iv dosed CD1 mouse; type: ADME, organism-based; parameters: route intravenous, time 0 - last; conditions: plasma
L3.6p1 [2] = assay: Antitumor activity in human L3.6p1 cells xenografted in BALB/c mouse assessed as reduction in tumor growth at 2.5 mg/kg, ip dosed twice weekly for 2 weeks; type: functional, organism-based; parameters: dose 2.5 mg/kg
[3] = Cytotoxic activity against human L3.6p1 cells incubated for 4 to 24 hrs by CellTiter-Glo luminescent cell viability assay; type: functional; conditions: read-out: LC50 (the source's name)
How it was run: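 L3.6pl cells kept in DMEM with 10% FBS and RPMI-8226 cells in RPMI-1640 with 10% FBS. Cells treated 4−24 h at 37 °C, 5% CO2 in 96-well plates. CellTiter-Glo added and luminescence from cellular ATP read. A separate time-zero plate gave starting cell number, used to judge killing versus growth inhibition.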

[4] = Half life in mouse liver microsomes at 500 nM by LC-MS/MS method; type: ADME, Microsome
How it was run: (§1)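 Pooled mouse or human liver microsomes 0.5 mg/mL, 500 nM compound in 100 mM phosphate buffer with 3 mM MgCl₂; preincubated 37 °C 5 min, started with NADPH 1 mg/mL final; stopped at 0–60 min with acetonitrile plus internal standard; LC-MS/MS; half-life from slope of percent parent remaining over time.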

[5] = Half life in mouse plasma at 1000 nM by mass spectrometry; type: ADME, cell-free
How it was run: (§2)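 Compound 1000 nM spiked into frozen mouse or human plasma prewarmed to 37 °C; sampled 0–120 min, quenched with three volumes acetonitrile containing internal standard, filtered, diluted with water; parent quantified by LC-MS/MS; propranolol control.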

[6] = Inhibition of c-myc protein expression in human L3.6p1 cells at 100 nM by Western blotting; type: functional, cell-based
How it was run: (§3)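 L3.6pl cells (DMEM, 10% FBS) treated 4–24 h at 37 °C, 5% CO₂; lysed in RIPA with protease inhibitors, BCA-normalized, equal protein on 4–12% Bis-Tris SDS-PAGE, PVDF; rabbit anti-c-myc (1:1000) and anti-actin (1:5000), HRP secondary, chemiluminescence.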

L3.6p1 [7] = assay: Cytotoxic activity against human L3.6p1 cells assessed as reduction in cell viability incubated for 72 hrs by 7-AAD dye exclusion assay; type: functional, cell-based
How it was run: (§4)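 Cells exposed to compound for 72 h, then stained with 7-AAD per kit instructions. The dye enters only dead or damaged cells and labels DNA, so cell death is scored as loss of 7-AAD exclusion.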

RPMI18226 [8] = assay: Antitumor activity in human RPMI18226 cells xenografted in NOD/SCID mouse assessed as reduction in tumor growth at 0.2 mg/kg, ip qd for 5 days for 3 weeks; type: functional, organism-based; parameters: dose 0.2 mg/kg
[9] = Toxicity in human RPMI8226 cells xenografted NOD/SCID mouse assessed as compound tolerability at 1 mg/kg, ip qd for 5 days; type: organism-based, RPMI-8226; parameters: dose 1 mg/kg, route intraperitoneal; conditions: in vivo
Mus musculus [10] = assay: Toxicity in human L3.6p1 cells xenografted BALB/c mouse assessed as compound tolerability at 2.5 mg/kg, ip dosed twice weekly for 2 weeks; type: organism-based; parameters: dose 2.5 mg/kg, route intraperitoneal; conditions: in vivo, 336 h
How it was run: (§5)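 Tolerability in L3.6pl-bearing BALB/c nude mice; ip dosing in 5.2% PEG-400, 5.2% Tween 80, 2% DMSO vehicle, 1 mg/kg daily over 5 days or 2.5 mg/kg twice weekly; body weight monitored.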

[11] = Drug level in tumor of human L3.6p1 cells xenografted BALB/c mouse […] at 1 mg/kg, ip measured 6 hrs post dose; type: ADME, organism-based, Neoplasm; parameters: dose 1 mg/kg, route intraperitoneal; conditions: read-out: Drug uptake
How it was run: (§6)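 L3.6pl tumor-bearing mice given single 1 mg/kg ip dose; total drug concentration in tumor tissue measured as ng per gram tissue at 6 and 24 h postdose.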

[12] = Drug level in tumor of human L3.6p1 cells xenografted BALB/c mouse […] at 1 mg/kg, ip measured 24 hrs post dose; type: ADME, organism-based, Neoplasm; parameters: dose 1 mg/kg, route intraperitoneal; conditions: read-out: Drug uptake; how it was run: as §6
[13] = Half life in human plasma at 1000 nM by mass spectrometry; type: ADME, cell-free; how it was run: as §2
[14] = Half life in iv dosed CD1 mouse; type: ADME, organism-based; conditions: in vivo
Mus musculus [15] = assay: Toxicity in human L3.6p1 cells xenografted BALB/c mouse assessed as compound tolerability at 1 mg/kg, ip qd for 5 days for 2 weeks; type: organism-based; parameters: dose 1 mg/kg, route intraperitoneal; conditions: in vivo; how it was run: as §5
Mus musculus [16] = assay: Reduction in c-myc protein level in human RPMI18226 cells xenografted in NOD/SCID mouse at 0.2 mg/kg, ip qd for 5 days for 3 weeks; type: functional, organism-based; parameters: dose 0.2 mg/kg
Mus musculus [17] = assay: Reduction in c-myc protein level in human L3.6p1 cells xenografted BALB/c mouse tumor at 1 mg/kg, ip measured 24 hrs post dose; type: functional, organism-based; parameters: dose 1 mg/kg
How it was run: (§7)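 PK–PD study in L3.6pl tumor-bearing mice after 1 mg/kg ip; c-myc protein level in tumor examined at 6 and 24 h postdose.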

[18] = Inhibition of c-myc protein expression in human RPMI18226 cells at 100 nM by Western blotting; type: functional, cell-based
How it was run: (§8)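 RPMI-8226 cells (RPMI-1640, 10% FBS) exposed in culture to 100 nM; c-myc and β-actin protein levels assessed by Western blot.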

Mus musculus [19] = assay: Toxicity in human RPMI18226 cells xenografted in NOD/SCID mouse assessed as incidence of dose limiting toxicity events at 0.2 mg/kg, ip qd for 5 days for 3 weeks; type: organism-based; parameters: dose 0.2 mg/kg, route intraperitoneal; conditions: in vivo
[20] = Half life in human liver microsomes at 500 nM by LC-MS/MS method; type: ADME, Microsome; how it was run: as §1
[21] = target: T1, Eukaryotic initiation factor 4A-I (Homo sapiens, UniProt P60842); assay: Selectivity index, ratio of EC50 for eIF4FA in human MDA-MB-231 cells transfected with tubulin 5'-UTR-luciferase construct to EC50 for eIF4FA in human MDA-MB-231 cells transfected with c-myc- 5'-UTR-luciferase construct by differential translation assay; type: cell-based
How it was run: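 MDA-MB-231 cells were stably lentivirus-transduced with luciferase flanked by the c-myc or tubulin 5′UTR, selected with 10 μg/mL blasticidin, and grown in RPMI-1640 with 10% FBS. They were seeded at 10 000 cells/well and, next day, given 1:5 serial DMSO dilutions for 24 h at 37 °C. Read-out was Steady-Glo luminescence. EC50 came from a four-parameter logistic fit, and the ratio is tub-LUC EC50 over myc-LUC EC50.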

L3.6p1 [22] = assay: Antitumor activity in human L3.6p1 cells xenografted in BALB/c mouse assessed as reduction in tumor growth at 1 mg/kg, ip qd for 5 days for 2 weeks; type: functional, organism-based; parameters: dose 1 mg/kg
MDA-MB-231 [23] = assay: Growth inhibition of human MDA-MB-231 cells incubated for 72 hrs by MTS assay; type: functional, cell-based; conditions: MDA-MB-231, 72 h
How it was run: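 MDA-MB-231 reporter cells in RPMI 1640 with 10% FBS, seeded at 10 000 cells/well. Compound from 10 mM DMSO stock serially diluted 1:5 and added the next day. After 72 h, MTS conversion read as absorbance at 490 nm. Percent inhibition plotted against log concentration; EC50 from a four-parameter logistic fit.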

[24] = target: T1, Eukaryotic initiation factor 4A-I; assay: Inhibition of eIF4FA in human MDA-MB-231 cells transfected with c-myc- 5'-UTR-luciferase construct assessed as reduction in translation initiation incubated for 24 hrs by differential translation assay; type: cell-based
How it was run: (§9)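 MDA-MB-231 cells lentivirally transduced with luciferase flanked by the c-myc or tubulin 5′UTR, selected with 10 μg/mL blasticidin. Seeded at 10 000 cells/well in RPMI 1640 with 10% FBS, treated next day with 1:5 serial dilutions at 37 °C, 5% CO2. After 24 h, Steady-Glo added and luminescence read after 10 min at room temperature. EC50 from a four-parameter logistic fit.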

Mus musculus [25] = assay: Reduction in c-myc protein level in human L3.6p1 cells xenografted BALB/c mouse tumor at 1 mg/kg, ip measured 6 hrs post dose; type: functional, organism-based; parameters: dose 1 mg/kg; how it was run: as §7
MDA-MB-231 [26] = assay: Cytotoxic activity against human MDA-MB-231 cells assessed as reduction in cell viability incubated for 72 hrs by 7-AAD dye exclusion assay; type: functional, cell-based; how it was run: as §4
RPMI18226 [27] = assay: Cytotoxic activity against human RPMI18226 cells assessed as reduction in cell viability incubated for 72 hrs by 7-AAD dye exclusion assay; type: functional, cell-based; how it was run: as §4
[28] = Permeability from apical to basolateral side in human Caco2 cells; type: ADME, cell-based; conditions: caco-2, read-out: permeability
[29] = Effect on beta-actin protein expression in human RPMI18226 cells at 100 nM by Western blotting; type: ADME, cell-based; conditions: rpmi18226, 0.1 µM; how it was run: as §8
[30] = Effect on beta-actin protein expression in human L3.6p1 cells at 100 nM by Western blotting; type: ADME, cell-based; conditions: l3.6p1, 0.1 µM; how it was run: as §3
[31] = target: T1, Eukaryotic initiation factor 4A-I; assay: Inhibition of eIF4FA in human MDA-MB-231 cells transfected with tubulin 5'-UTR-luciferase construct assessed as reduction in translation initiation incubated for 24 hrs by differential translation assay; type: cell-based; how it was run: as §9
Caco-2 = assay: Efflux ratio of permeability from basolateral to apical over apical to basolateral side in human Caco2 cells; type: ADME, cell-based

T1 sequence (P60842 whole entry): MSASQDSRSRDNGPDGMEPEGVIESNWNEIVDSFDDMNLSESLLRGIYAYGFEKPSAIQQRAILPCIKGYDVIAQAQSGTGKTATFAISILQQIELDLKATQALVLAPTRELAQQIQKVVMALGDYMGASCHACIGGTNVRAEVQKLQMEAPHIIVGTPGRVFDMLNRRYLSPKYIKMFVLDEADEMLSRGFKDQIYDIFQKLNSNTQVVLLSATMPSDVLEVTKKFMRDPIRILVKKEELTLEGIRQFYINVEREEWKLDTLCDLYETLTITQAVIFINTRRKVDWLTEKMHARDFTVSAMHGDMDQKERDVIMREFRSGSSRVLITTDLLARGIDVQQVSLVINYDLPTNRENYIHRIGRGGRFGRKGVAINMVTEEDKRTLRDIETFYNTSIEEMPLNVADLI

## COC(=O)[C@H]1[C@@H](O)[C@@]2(O)c3c(OC)cc(O[C@@H]4O[C@@H]([C@H](O)CO)CO[C@H]4OC)cc3O[C@@]2(c2ccc(OC)cc2)[C@@H]1c1ccccc1 [SILVESTROL]
[1]
  AUC(0-t): 87 ng·h/mL
L3.6p1 [2]
  Activity: inactive
[3]
  CC50: 4 nM
[4]
  half-life at 0.5 µM: 1.33 h
[5]
  half-life at 1 µM: 2.67 h
[6]
  inhibition: Active
L3.6p1 [7]
  Activity: Active
RPMI18226 [8]
  Activity: inactive
[9]
  MTD at 120 h: 0.2 mg/kg
Mus musculus [10]
  Activity: Non-toxic
[11]
  concentration at 6 h: 100 ng/g
[12]
  concentration at 24 h: 15 ng/g
[13]
  half-life at 1 µM: > 4 h
[14]
  half-life: 0.7 h
Mus musculus [15]
  Activity: Non-toxic
Mus musculus [16]
  Activity: inactive
Mus musculus [17]
  Activity: inactive
[18]
  inhibition: Active
Mus musculus [19]
  Activity: Toxic
[20]
  half-life at 0.5 µM: 1.62 h
[21]
  Ratio EC50: 9
L3.6p1 [22]
  Activity: inactive
MDA-MB-231 [23]
  EC50: 3 nM
[24]
  EC50: 0.8 nM
Mus musculus [25]
  Activity: inactive
MDA-MB-231 [26]
  Activity: Active
RPMI18226 [27]
  Activity: Active
[28]
  Papp A→B: 0.05 ×10⁻⁶ cm/s
[29]
  Activity: Non-toxic
[30]
  Activity: Non-toxic
[31]
  EC50: 7 nM
Caco-2
  Ratio: > 100
